{"source": "ChEMBL document CHEMBL4350976", "about": "“Sequence modification of heptapeptide selected by phage display as homing device for HT-29 colon cancer cells to improve the anti-tumour activity of drug delivery systems” (Eur J Med Chem, 2019)", "key": {"[1]": {"system": "U-87 MG", "assay": "Potency index, ratio of compound IC50 to Daunomycin IC50 for human U87 cells preincubated for 24 hrs under serum free condition followed by compound washout and further incubation for 48 hrs in presence of serum by MTT assay", "assay_type": "functional, U-87MG ATCC"}, "[2]": {"assay": "Solubility of compound", "assay_type": "physicochemical"}, "[3]": {"assay": "Drug uptake in human HT-29 cells incubated for 3 hrs by flow cytometry", "assay_type": "ADME, cell-based", "conditions": "ht-29, 3 h", "procedure,_shortened": "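HT-29 cells were exposed to 100 µM conjugate for 3 h. Flow cytometry recorded the percentage of Dau-positive cells and the mean fluorescence intensity, in duplicate.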"}, "[4]": {"assay": "Stability in 2.5% fetal bovine serum containing medium at 30 uM measured after 24 hrs by LC/MS analysis", "assay_type": "ADME, cell-free, Bos taurus", "conditions": "cattle", "procedure,_shortened": "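Conjugates (30 μM) were incubated at 37 °C in medium containing 2.5% FBS. Samples were taken at 0, 3, 6 and 24 h, quenched with acetic acid, lyophilised, desalted on C18 spin columns and analysed by LC-MS. Cleavage products were identified by mass.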"}, "[5]": {"system": "WiDr", "assay": "Potency index, ratio of compound IC50 to Daunomycin IC50 for human WiDr cells preincubated for 24 hrs under serum free condition followed by compound washout and further incubation for 48 hrs in presence of serum by MTT assay", "assay_type": "functional"}, "[6]": {"assay": "Potency index, ratio of compound IC50 to Daunomycin IC50 for human PECAPJ41 cells preincubated for 24 hrs under serum free condition followed by compound washout and further incubation for 48 hrs in presence of serum by MTT assay", "assay_type": "functional"}, "[7]": {"system": "HCT-116", "assay": "Potency index, ratio of compound IC50 to Daunomycin IC50 for human HCT116 cells preincubated for 24 hrs under serum free condition followed by compound washout and further incubation for 48 hrs in presence of serum by MTT assay", "assay_type": "functional"}, "[8]": {"system": "NCI-H1975", "assay": "Cytostatic activity against human NCI-H1975 cells preincubated for 24 hrs under serum free condition followed by compound washout and further incubation for 48 hrs in presence of serum by MTT assay", "assay_type": "functional, cell-based", "procedure,_shortened": "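Cells were grown at 37 °C in 5% CO2 in medium with 10% heat-inactivated FBS (20% for OVCAR-3) plus penicillin/streptomycin. The medium was RPMI-1640 for most lines, DMEM for U-87 MG and MRC-5, and IMDM for PE/CA-PJ lines. Seeding was 3×10^3–10×10^3 cells per well. Cells had 24 h compound exposure, a wash, and 48 h further culture. Read-out was MTT, normalized to untreated cells and fitted by nonlinear regression for IC50.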"}, "[9]": {"assay": "Stability in human plasma assessed as parent compound remaining at 30 uM measured after 1 hr by LC/MS analysis", "assay_type": "ADME, cell-free", "procedure,_shortened": "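Conjugates were incubated in 90% human plasma from a healthy volunteer. Samples were taken at 0, 5 and 60 min and analysed by HPLC-MS.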"}, "[10]": {"system": "A549", "assay": "Potency index, ratio of compound IC50 to Daunomycin IC50 for human A549 cells preincubated for 24 hrs under serum free condition followed by compound washout and further incubation for 48 hrs in presence of serum by MTT assay", "assay_type": "functional"}, "[11]": {"system": "CT26.WT", "assay": "Potency index, ratio of compound IC50 to Daunomycin IC50 for mouse CT26.WT cells preincubated for 24 hrs under serum free condition followed by compound washout and further incubation for 48 hrs in presence of serum by MTT assay", "assay_type": "functional"}}, "note": "Where a SMILES comes first, the peptide text is derived from it. The star is where a group is joined. X1 = COc1cccc2c1C(=O)c1c(O)c3c(c(O)c1C2=O)C[C@@](O)(/C(C)=N/OCC(=O)*)C[C@@H]3O[C@H]1C[C@H](N)[C@H](O)[C@H](C)O1"}
{"smiles": "COc1cccc2c1C(=O)c1c(O)c3c(c(O)c1C2=O)C[C@@](O)(/C(C)=N/OCC(=O)N[C@@H](CC(C)C)C(=O)N[C@@H](CCCNC(=N)N)C(=O)N[C@@H](CCCNC(=N)N)C(=O)N[C@@H](Cc1ccc(O)cc1)C(=O)N[C@H](C(=O)N[C@@H](Cc1cnc[nH]1)C(=O)N[C@@H](CC(C)C)C(=O)N[C@@H](Cc1ccccc1)C(=O)N[C@@H](Cc1ccc(O)cc1)C(=O)N[C@@H](C)C(=O)N[C@H](C(N)=O)[C@@H](C)O)C(C)C)C[C@@H]3O[C@H]1C[C@H](N)[C@H](O)[C@H](C)O1", "note": "(X1-LRRYVHLFYAT-NH2)", "values": [{"measurement": "Ratio IC50", "setting": "[1]", "value": 236.9}, {"measurement": "solubility", "setting": "[2]", "value": "Soluble"}, {"measurement": "Drug uptake", "setting": "[3]", "value": "Dose-dependent effect"}, {"measurement": "Stability", "setting": "[4]", "value": "Stable"}, {"measurement": "Ratio IC50", "setting": "[5]", "value": 62.8}, {"measurement": "Ratio IC50", "setting": "[6]", "value": 165.7}, {"measurement": "Ratio IC50", "setting": "[7]", "value": 57}, {"measurement": "IC50", "setting": "[8]", "value": 3.7, "unit": "µM"}, {"measurement": "Stability", "setting": "[9]", "value": "Stable"}, {"measurement": "Ratio IC50", "setting": "[10]", "value": 86.1}, {"measurement": "Ratio IC50", "setting": "[11]", "value": 66}]}
